In brackets after ≈: the same amount, converted by molar mass.
Columns and labels:
[1] = system: Staphylococcus aureus; experiment: Antibacterial activity against methicillin-resistant Staphylococcus aureus clinical isolate after 24 hrs by microdilution method; type: functional
Method in brief: (§1)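 Broth microdilution; MIC read as the lowest compound concentration that prevents visible bacterial growth after incubation at 37 °C for 18–24 h, and expressed in μg/mL.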

[2] = Cytotoxicity against human Hep2 cells after 72 hrs by alamar blue assay; type: cell-based; settings: HEp-2 cells
[3] = molecular target: DNA gyrase (Staphylococcus aureus, UniProt P0A0K8+P20831); experiment: Inhibition of wild-type Staphylococcus aureus DNA gyrase assessed as inhibition of supercoiling of pBR322 DNA after 60 min by gel electrophoresis assay; type: protein-complex assay
[4] = system: Staphylococcus aureus; experiment: Antibacterial activity against methicillin- and quinolone-resistant Staphylococcus aureus ATCC700699 after 24 hrs by microdilution method; type: functional; settings: ATCC700699, 24 h; method in brief: as §1
[5] = molecular target: DNA gyrase subunit A (Staphylococcus aureus, UniProt P20831, S84L); experiment: Inhibition of Staphylococcus aureus DNA gyrase Ser84Leu mutant assessed as inhibition of supercoiling of pBR322 DNA after 60 min by gel electrophoresis assay
[6] = system: Staphylococcus aureus; experiment: Ratio of vancomycin MIC to compound MIC for methicillin-resistant Staphylococcus aureus clinical isolate; type: functional
[7] = Inhibition of Staphylococcus aureus topoisomerase 4 Ser80Phe mutant-mediated decatenation of kDNA after 30 mins by gel electrophoresis assay
[8] = system: DNA gyrase subunit A (Staphylococcus aureus), P20831 [S84L]; experiment: Ratio of ciprofloxacin IC50 to compound IC50 for Staphylococcus aureus DNA gyrase Ser84Leu mutant
[9] = system: Escherichia coli; experiment: Antibacterial activity against Escherichia coli ATCC25922 after 24 hrs by microdilution method; type: functional; settings: ATCC25922, 24 h
Method in brief: (§2)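 MIC taken as the lowest concentration with no visible bacterial growth after 18-24 h at 37 °C, given in μg/mL; modal value of multiple experiments.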

[10] = system: Staphylococcus aureus; experiment: Antibacterial activity against methicillin-sensitive Staphylococcus aureus ATCC 29213 after 24 hrs by microdilution method; type: functional; settings: ATCC 29213, 24 h; method in brief: as §2
[11] = system: Staphylococcus aureus; experiment: Ratio of ciprofloxacin IC50 to compound IC50 for Staphylococcus aureus topoisomerase 4 Ser80Phe mutant
[12] = Inhibition of wild-type Staphylococcus aureus topoisomerase 4-mediated decatenation of kDNA after 30 mins by gel electrophoresis assay
[13] = system: Staphylococcus aureus; experiment: Antibacterial activity against methicillin-resistant Staphylococcus aureus ATCC 700699 after 24 hrs by microdilution method; type: functional; settings: ATCC700699, 24 h; method in brief: as §1
[14] = system: Staphylococcus aureus; experiment: Ratio of levofloxacin MIC to compound MIC for methicillin-resistant Staphylococcus aureus clinical isolate; type: functional
[15] = molecular target: DNA gyrase (Staphylococcus aureus) (UniProt P0A0K8+P20831); experiment: Ratio of ciprofloxacin IC50 to compound IC50 for wild-type Staphylococcus aureus DNA gyrase; type: protein-complex assay
[16] = system: Staphylococcus aureus; experiment: Ratio of ciprofloxacin IC50 to compound IC50 for wild-type Staphylococcus aureus topoisomerase 4

In the case of `COc1c(N2CC[C@@H](C(C)(C)N)C2)c(F)cc2c(=O)c3c(=O)[nH]sc3n(C3CC3)c12`, the MIC50 [1] is reported as 0.06 µg/mL (≈ 0.139 µM), the MIC90 [1] is reported as 0.25 µg/mL (≈ 0.578 µM) and the CC50 at 72 h [2] is reported as 9000 nM. It also gave an IC50 [3] of 680 nM, an MIC [4] of 0.06 µg/mL (≈ 0.139 µM) and an IC50 [5] of 4200 nM. For the same molecule, the Ratio [6] was 4, the IC50 [7] was 600 nM and the Ratio [8] was over 48. It also gave an MIC [9] of 0.06 µg/mL (≈ 0.139 µM), an MIC [10] of 0.004 µg/mL (≈ 0.00925 µM) and a Ratio [11] of 95. It also gave an IC50 [12] of 120 nM, an MIC [13] of 0.06 µg/mL (≈ 0.139 µM) and a Ratio [14] of 256.
`COc1c(N2CC[C@@H]([C@H](C)N)C2)c(F)cc2c(=O)c3c(=O)[nH]sc3n(C3CC3)c12` (mixture of isomers) showed an MIC50 [1] of 0.06 µg/mL, an MIC90 [1] of 0.5 µg/mL and a CC50 at 72 h [2] of 6000 nM. The IC50 [3] was 680 nM, the Ratio IC50 [15] was 91 and the MIC [4] was 0.06 µg/mL. For the same molecule, the IC50 [5] was 3200 nM, the IC50 [7] was 470 nM and the Ratio [8] was over 62. The MIC [9] was 0.008 µg/mL, the Ratio IC50 [16] was 75 and the MIC [10] was 0.002 µg/mL. For the same molecule, the Ratio [11] was 121, the IC50 [12] was 40 nM and the MIC [13] was 0.06 µg/mL.
Molecule `CN[C@@H](C)[C@@H]1CCN(c2c(F)cc3c(=O)c4c(=O)[nH]sc4n(C4CC4)c3c2OC)C1` (mixture of isomers) has a CC50 at 72 h [2] of 12000 nM, an IC50 [3] of 1100 nM and an MIC [4] of 0.25 µg/mL. It also gave an IC50 [5] of 18700 nM, an IC50 [7] of 1160 nM and an MIC [9] of 0.03 µg/mL. It also gave an MIC [10] of 0.008 µg/mL, an IC50 [12] of 110 nM and an MIC [13] of 0.25 µg/mL.
With `COc1c(N2CC[C@@H]([C@H](C)NCCF)C2)c(F)cc2c(=O)c3c(=O)[nH]sc3n(C3CC3)c12` (mixture of isomers) the CC50 at 72 h [2] was 73000 nM, the IC50 [3] was 1320 nM and the MIC [4] was 0.13 µg/mL. It also gave an IC50 [5] of 12000 nM, an IC50 [7] of 660 nM and an MIC [9] of 0.06 µg/mL. The MIC [10] was 0.002 µg/mL, the IC50 [12] was 60 nM and the MIC [13] was 0.13 µg/mL.
In the case of `O=C(O)c1cn(C2CC2)c2cc(N3CCNCC3)c(F)cc2c1=O` [CIPROFLOXACIN], the CC50 at 72 h [2] is reported as over 100000 nM, the MIC [4] is reported as 32 µg/mL (≈ 96.6 µM) and the IC50 [7] is reported as 57000 nM. It also gave an MIC [10] of 0.25 µg/mL (≈ 0.754 µM), an IC50 [12] of 3000 nM and an MIC [13] of 32 µg/mL (≈ 96.6 µM).
`CO/N=C1\CN(c2nc3c(cc2F)c(=O)c(C(=O)O)cn3C2CC2)CC1CN` (stereo unspecified) [GEMIFLOXACIN] showed an IC50 [5] of over 200000 nM, an IC50 [7] of 9800 nM and an MIC [9] of 4 µg/mL (≈ 10.3 µM). For the same molecule, the MIC [10] was 0.03 µg/mL (≈ 0.077 µM), the IC50 [12] was 400 nM and the MIC [13] was 2 µg/mL (≈ 5.14 µM).
Molecule `C[C@H]1COc2c(N3CCN(C)CC3)c(F)cc3c(=O)c(C(=O)O)cn1c23.C[C@H]1COc2c(N3CCN(C)CC3)c(F)cc3c(=O)c(C(=O)O)cn1c23.O` [LEVOFLOXACIN] has an MIC50 [1] of 16 µg/mL and an MIC90 [1] of over 16 µg/mL.
With `CC(=O)NC[C@H]1CN(c2ccc(N3CCOCC3)c(F)c2)C(=O)O1` [LINEZOLID] the MIC [1] was 1 µg/mL (≈ 2.96 µM), the MIC50 [1] was 1 µg/mL (≈ 2.96 µM) and the MIC90 [1] was 2 µg/mL (≈ 5.93 µM).
In the case of `COc1c(N2C[C@@H]3CCCN[C@@H]3C2)c(F)cc2c(=O)c(C(=O)O)cn(C3CC3)c12` [MOXIFLOXACIN], the CC50 at 72 h [2] is reported as over 100000 nM, the MIC [4] is reported as 4 µg/mL (≈ 9.96 µM) and the IC50 [7] is reported as 11900 nM. For the same molecule, the MIC [9] was 0.03 µg/mL (≈ 0.0747 µM), the MIC [10] was 0.06 µg/mL (≈ 0.149 µM) and the IC50 [12] was 1000 nM. It also gave an MIC [13] of 2 µg/mL (≈ 4.98 µM).
Work on `Cc1onc(-c2ccccc2)c1C(=O)N[C@@H]1C(=O)N2[C@@H]1SC(C)(C)[C@@H]2C(=O)O` [OXACILLIN] yielded an MIC50 [1] of over 16 µg/mL and an MIC90 [1] of over 16 µg/mL.
Molecule `CN[C@H](CC(C)C)C(=O)N[C@H]1C(=O)N[C@@H](CC(N)=O)C(=O)N[C@H]2C(=O)N[C@H]3C(=O)N[C@H](C(=O)N[C@H](C(=O)O)c4cc(O)cc(O)c4-c4cc3ccc4O)[C@H](O)c3ccc(c(Cl)c3)Oc3cc2cc(c3O[C@@H]2O[C@H](CO)[C@@H](O)[C@H](O)[C@H]2O[C@H]2C[C@](C)(N)[C@H](O)[C@H](C)O2)Oc2ccc(cc2Cl)[C@H]1O` [VANCOMYCIN] has an MIC50 [1] of 1 µg/mL (≈ 0.69 µM) and an MIC90 [1] of 1 µg/mL (≈ 0.69 µM).
